According to ChEMBL document CHEMBL4673308, “Synthesis and evaluation of new dinitrobenzamide mustards in human prostate cancer” (Bioorg Med Chem Lett, 2021):

Experiments:
PC-3 [1] = assay: Cytotoxicity against human PC-3 cells assessed as reduction in cell viability incubated for 2 hrs under normoxic condition followed by washed with fresh media incubated for 3 days by alamar blue assay; format: functional, cell-based
Method in brief: (§1)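 Cells exposed to the mustards across a concentration range for 2 h under hypoxia (N2) or normoxia (air), then washed and incubated 3 days under normoxia. Viability was read with alamarBlue, and IC50 is reported as mean ± SEM.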

[2] = Selectivity index, ratio of IC50 for human PC-3 cells under normoxic condition to IC50 human PC-3 cells under hypoxia condition incubated for 2 hrs followed by washed with fresh media incubated for 3 days by alamar blue assay; format: functional
Method in brief: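 PC-3 hypoxia selectivity is the IC50 in air divided by the IC50 under N2. Both come from the 2 h exposure, wash, 3-day normoxic incubation and alamarBlue viability readout.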

[3] = Lipophilicity, logD of compound at pH 7.4 by microscale shake flask method; format: physicochemical; details: buffer
Method in brief: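 Distribution coefficient measured at pH 7.4 and reported as mean ± SEM from two or more independent experiments, each in triplicate.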

DU-145 [4] = assay: Cytotoxicity against human DU145 cells assessed as reduction in cell viability incubated for 2 hrs under hypoxic condition followed washed with fresh media incubated for 3 days by alamar blue assay; format: functional, cell-based; method in brief: as §1
PC-3 [5] = assay: Cytotoxicity against human PC-3 cells assessed as reduction in cell viability incubated for 2 hrs under hypoxic condition followed by washed with fresh media incubated for 3 days by alamar blue assay; format: functional, cell-based; method in brief: as §1
DU-145 [6] = assay: Cytotoxicity against human DU145 cells assessed as reduction in cell viability incubated for 2 hrs under normoxic condition followed by washed with fresh media incubated for 3 days by alamar blue assay; format: functional, cell-based; method in brief: as §1
PC-3 [7] = assay: Cytotoxicity against human PC-3 cells assessed as reduction in cell viability preincubated for 4 hrs in hypoxia and further incubated for 5 days in fresh medium by SRB assay; format: functional, cell-based

SMILES | IC50 (PC-3 [1]) [µM] | Ratio IC50 [2] | logD [3] | IC50 (DU-145 [4]) [µM] | IC50 (PC-3 [5]) [µM] | IC50 (DU-145 [6]) [µM] | IC50 (PC-3 [7]) [µM]
O=C(O)CCNC(=O)c1cc([N+](=O)[O-])cc([N+](=O)[O-])c1N(CCBr)CCOS(=O)(=O)C(F)(F)F | 350 | 3.9 | 0.15 | 68 | 90 | 480 | –
CS(=O)(=O)OCCN(CCBr)c1c(C(=O)NCCC(=O)O)cc([N+](=O)[O-])cc1[N+](=O)[O-] | 417 | 10 | -0.71 | 56 | 41 | 326 | –
Cc1ccc(S(=O)(=O)OCCN(CCBr)c2c(C(=O)NCCC(=O)O)cc([N+](=O)[O-])cc2[N+](=O)[O-])cc1 | 460 | 11 | 1.03 | 54 | 42 | 363 | –
O=C(NCCO)c1cc([N+](=O)[O-])cc([N+](=O)[O-])c1N(CCBr)CCOS(=O)(=O)C(F)(F)F | 245 | 5.8 | 0.33 | 51 | 42 | 470 | –
CS(=O)(=O)OCCN(CCBr)c1c(C(=O)NCCO)cc([N+](=O)[O-])cc1[N+](=O)[O-] | 320 | 6.7 | 0.8 | 78 | 48 | 210 | 7.3
O=C(NCCO)c1cc([N+](=O)[O-])cc([N+](=O)[O-])c1N(CCBr)CCBr | 193 | 7.4 | 1.7 | 80 | 26 | 177 | –
O=C(O)CCNC(=O)c1cc([N+](=O)[O-])cc([N+](=O)[O-])c1N(CCBr)CCBr | 490 | 6.5 | 0.42 | 47 | 75 | 413 | –
Cc1ccc(S(=O)(=O)OCCN(CCBr)c2c(C(=O)NCCO)cc([N+](=O)[O-])cc2[N+](=O)[O-])cc1 | 146 | 3.9 | 0.95 | 28 | 37 | 108 | –
